Results as given in ChEMBL document CHEMBL1143007, “Synthesis and evaluation of 4/5-hydroxy-2,3-diaryl(substituted)-cyclopent-2-en-1-ones as cis-restricted analogues of combretastatin A-4 as novel anticancer agents” (J Med Chem, 2007).
Values after ≈ are worked out from the molar mass of the structure shown.

Columns and labels:
[1] = tested on: HT-29; assay: Cytotoxicity against human HT29 cells after 72 hrs by MTT assay; format: cell-based; details: Homo sapiens, HT-29, 72 h; read-out: IC50
Procedure, shortened: (§1)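 MTT assay. Cells seeded at 5000-10 000 per well and incubated at 37 °C in CO₂ with compound at 1-100 µg/mL in triplicate wells for 72 h, then MTT added. Absorbance read at 540 nm; % cytotoxicity = 100 × (1 − treated/control). IC50 obtained by nonlinear regression; NA means IC50 above 100 µg/mL.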

[2] = tested on: DU-145; assay: Cytotoxicity against human DU145 cells after 72 hrs by MTT assay; format: cell-based; details: Homo sapiens, DU-145, 72 h; read-out: IC50; procedure, shortened: as §1
[3] = tested on: KB; assay: Cytotoxicity against human KB cells after 72 hrs by MTT assay; format: cell-based; procedure, shortened: as §1
[4] = tested on: L132; assay: Cytotoxicity against human L132 cells after 72 hrs by MTT assay; format: cell-based; procedure, shortened: as §1
[5] = tested on: MIA PaCa-2; assay: Cytotoxicity against human MiaPaCa2 cells after 72 hrs by MTT assay; format: cell-based; details: Homo sapiens, MIA PaCa-2, 72 h; read-out: IC50; procedure, shortened: as §1
[6] = Cytotoxicity against human Hep2 cells after 72 hrs by MTT assay; format: cell-based, HEp-2; procedure, shortened: as §1
[7] = Cytotoxicity against human PA1 cells after 72 hrs by MTT assay; format: cell-based, PA-1; procedure, shortened: as §1
[8] = Cytotoxicity against human ECV304 cells after 72 hrs by MTT assay; format: cell-based, ECV-304; procedure, shortened: as §1
[9] = tested on: HEK293; assay: Cytotoxicity against human HEK293 cells after 72 hrs by MTT assay; format: cell-based; details: Homo sapiens, HEK293, 72 h; read-out: IC50; procedure, shortened: as §1
[10] = Homo sapiens, KB, 72 h, read-out: IC50
[11] = Homo sapiens, L132, 72 h, read-out: IC50
[12] = Homo sapiens, HEp-2, 72 h, read-out: IC50
[13] = Homo sapiens, PA-1, 72 h, read-out: IC50
[14] = Homo sapiens, ECV-304, 72 h, read-out: IC50

SMILES	IC50 [1] [µg/mL]	IC50 [2] [µg/mL]	IC50 [3, 10] [µg/mL]	IC50 [4, 11] [µg/mL]	IC50 [5] [µg/mL]	IC50 [6, 12] [µg/mL]	IC50 [7, 13] [µg/mL]	IC50 [8, 14] [µg/mL]	IC50 [9] [µg/mL]	IC50 ([3]; kb) [µg/mL]	IC50 ([4]; l132) [µg/mL]	IC50 ([6]; hep-2) [µg/mL]	IC50 ([7]; pa-1) [µg/mL]	IC50 ([8]; ecv-304) [µg/mL]
COc1ccc(C2=C(c3cc(OC)c(OC)c(OC)c3)CC(O)C2=O)cc1N (stereo not drawn)	< 1	41 (≈ 106 µM)	< 1	54 (≈ 140 µM)	> 100	16 (≈ 41.5 µM)	20 (≈ 51.9 µM)	> 100	> 100					
COc1cc(C2=C(c3ccccc3)C(O[Si](C)(C)C(C)(C)C)CC2=O)cc(OC)c1OC (stereo not drawn)	> 100	> 100	> 100	> 100	> 100	> 100	> 100	> 100	> 100					
COc1ccc(C2=C(c3cc(OC)c(OC)c(OC)c3)C(=O)C(O)C2)cc1OC(C)C (stereo not drawn)	> 100	> 100	> 100	> 100	> 100	> 100	> 100	> 100	> 100					
COc1cc(C2=C(c3ccc(SC)cc3)CC(O)/C2=N/O)cc(OC)c1OC (stereo not drawn)	36 (≈ 89.7 µM)	2.5 (≈ 6.23 µM)	15 (≈ 37.4 µM)	> 100	40 (≈ 99.6 µM)	< 1	25.3 (≈ 63 µM)	57 (≈ 142 µM)	27 (≈ 67.3 µM)					
COc1ccc(C2=C(c3cc(OC)c(OC)c(OC)c3)C(=O)CC2O[Si](C)(C)C(C)(C)C)cc1OC (stereo not drawn)	> 100	> 100	> 100	> 100	> 100	> 100	> 100	> 100	> 100					
COc1ccc(OC)c(C2=C(c3cc(OC)c(OC)c(OC)c3)C(=O)CC2O)c1 (stereo not drawn)	> 100	> 100	> 100	> 100	> 100	> 100	> 100	> 100	> 100					
COc1ccc(C2=C(c3cc(OC)c(OC)c(OC)c3)C(=O)CC2O)cc1O (stereo not drawn)	< 1	8 (≈ 20.7 µM)	< 1	< 1	> 100	< 1	< 1	> 100	> 100					
COc1ccc(C2=C(c3cc(OC)c(OC)c(OC)c3)/C(=N\O)C(O)C2)cc1O (stereo not drawn)	69 (≈ 172 µM)	10 (≈ 24.9 µM)	90 (≈ 224 µM)	81 (≈ 202 µM)	> 100	20 (≈ 49.8 µM)	26 (≈ 64.8 µM)	> 100	> 100					
COc1ccc(C2=C(c3cc(OC)c(OC)c(OC)c3)/C(=N\O)CC2OC(C)=O)cc1 (stereo in doubt; 40)	< 1	21 (≈ 49.1 µM)			< 1				22 (≈ 51.5 µM)	< 1	< 1	< 1	< 1	60 (≈ 140 µM)
COc1ccc(C2=C(c3cc(OC)c(OC)c(OC)c3)CC(O[Si](C)(C)C(C)(C)C)C2=O)cc1[N+](=O)[O-] (stereo not drawn)	> 100	> 100	> 100	> 100	> 100	> 100	> 100	> 100	> 100					
COc1ccc(C2=C(c3cc(OC)c(OC)c(OC)c3)C(=O)C(OC(C)=O)C2)cc1Cl (stereo not drawn)	< 1	64 (≈ 143 µM)	64 (≈ 143 µM)	< 1	24 (≈ 53.7 µM)	< 1	> 100	3.5 (≈ 7.83 µM)	60 (≈ 134 µM)					
COc1ccc(C2=C(c3cc(OC)c(OC)c(OC)c3)/C(=N\O)CC2O)cc1O (stereo not drawn)	9 (≈ 22.4 µM)	23 (≈ 57.3 µM)	10 (≈ 24.9 µM)	8 (≈ 19.9 µM)	> 100	< 1	3.7 (≈ 9.22 µM)	> 100	> 100					
